Converted amounts (≈) assume the structure as drawn. The source made the active and inactive calls. Bounds are passed on as bounds.

Assay [1] deals with Enterococcus faecalis. The assay can be described thus: Antimicrobial activity against Enterococcus faecalis 1131 in presence of reserpine after 14 hrs. It is filed as functional, organism-based.
The test system of assay [2] is Staphylococcus aureus. The assay can be described thus: Antimicrobial activity against Staphylococcus aureus FRI 100 in presence of reserpine after 14 hrs. It counts as functional, organism-based.
Assay [3] relates to Enterococcus faecalis. Description: Antimicrobial activity against Enterococcus faecalis 1131 after 14 hrs. It counts as functional, organism-based.
Another assay concerns Nucleic Acid. The assay can be described thus: Induction of DNA damage at Escherichia coli supercoiled pUC19 bound to DNA gyrase assessed as dsDNA breaks in the absence of ATP at =<3.3 mM after 1 hrs by agarose gel electrophoresis. It counts as nucleic-acid assay.
Assay [4] has as its system Enterococcus faecalis. The assay can be described thus: Antimicrobial activity against Enterococcus faecalis 1131 after 14 hrs by macrodilution method. It is filed as functional. The following applies: Enterococcus faecalis, 1131, 14 h.
Assay [5] deals with Salmonella enterica. Description: Antimicrobial activity against Salmonella enterica ATCC 19585 after 14 hrs by microdilution method in presence of efflux pump inhibitor 60 uM MC-207,110. It counts as functional. The following applies: ATCC 19585, 14 h.
Assay [6] has as its system Escherichia coli. The assay can be described thus: Antimicrobial activity against Escherichia coli BW25113 delta tolC after 14 hrs by macrodilution method. It is filed as functional. An outline of the steps:
(§1)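 MIC determined in the E. coli BW25113 ΔtolC drug-pump knockout, which lacks a functional AcrAB-TolC multidrug efflux pump. The pump inhibitor was applied only to the wild-type strains.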

Assay [7] relates to Escherichia coli. The assay can be described thus: Antimicrobial activity against Escherichia coli BW25113 after 14 hrs by microdilution method in presence of efflux pump inhibitor 60 uM MC-207,110. It counts as functional. The following applies: BW25113, 14 h. (In general: Broth dilution looks for growth in wells or tubes with falling amounts of substance.)
Assay [8] deals with Streptococcus pneumoniae. Description: Antimicrobial activity against Streptococcus pneumoniae ATCC 10813 after 24 hrs by microdilution method. It is filed as functional. The following applies: ATCC 10813, 24 h.
Assay [9] has as its system Streptococcus pneumoniae. Description: Antimicrobial activity against Streptococcus pneumoniae ATCC 10813 after 24 hrs by macrodilution method. It is filed as functional. The following applies: ATCC 10813, 24 h.
The subject of assay [10] is Staphylococcus aureus. Description: Antimicrobial activity against Staphylococcus aureus FRI 100 after 14 hrs by macrodilution method. The following applies: FRI 100, 14 h. It is filed as functional.
In assay [11] the test system is Salmonella enterica. Description: Antimicrobial activity against Salmonella enterica ATCC 19585 after 14 hrs by macrodilution method in presence of efflux pump inhibitor 60 uM MC-207,110. It is filed as functional. The following applies: ATCC 19585, 14 h. An outline of the steps: (§2)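 Run on wild-type strains, with 60 μM of the efflux pump inhibitor MC-207,110 added to potentiate compound activity.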

The test system of assay [12] is Pseudomonas aeruginosa. The assay can be described thus: Antimicrobial activity against Pseudomonas aeruginosa K after 16 hrs by macrodilution method in presence of efflux pump inhibitor 60 uM MC-207,110. It counts as functional. An outline of the steps: as §2
Assay [13] relates to Pseudomonas aeruginosa. The assay can be described thus: Antimicrobial activity against Pseudomonas aeruginosa K after 16 hrs by microdilution method in presence of efflux pump inhibitor 60 uM MC-207,110. It is filed as functional.
Assay [14] relates to Escherichia coli. The assay can be described thus: Antimicrobial activity against Escherichia coli BW25113 after 14 hrs by macrodilution method in presence of efflux pump inhibitor 60 uM MC-207,110. It is filed as functional. The following applies: BW25113, 14 h. An outline of the steps: as §2
Assay [15] in a line: Inhibition of Escherichia coli DNA gyrase assessed as DNA supercoiling using pUC19 as substrate after 30 mins by agarose gel electrophoresis. An outline of the steps: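 Gel-based supercoiling assay on pUC19. Supercoiled, linear and relaxed pUC19 were run as marker lanes. Test compounds were applied at a range of μM concentrations.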
In assay [16] the test system is Escherichia coli. Description: Antimicrobial activity against Escherichia coli BW25113 delta tolC after 14 hrs by microdilution method. It is filed as functional. An outline of the steps: as §1

On to `Cc1ccc(F)cc1S(=O)(=O)NC1CCN(Cc2ccc(OC(C)C)cc2)C1` (stereo not drawn), for which the result in the assay on Enterococcus faecalis [1], in the assay with Staphylococcus aureus [2], with Enterococcus faecalis [3] and with Nucleic Acid was inactive.

`Cc1ccc(F)cc1S(=O)(=O)N[C@@H]1CCN(Cc2ccc(OC(C)C)cc2)C1`: the MIC (commonly the smallest concentration in the dilution series that meets the test's criterion for growth inhibition) is more than 160 µM against Enterococcus faecalis [4]; 80 µM in the assay with Salmonella enterica [5]; 10 µM (≈ 4.07 µg/mL) in the assay on Escherichia coli [6]; 40 µM with Escherichia coli [7]; 160 µM (≈ 65 µg/mL) in the assay with Streptococcus pneumoniae [8]; 160 µM (≈ 65 µg/mL) in the assay on Streptococcus pneumoniae [9]. For the same compound, the MIC with Staphylococcus aureus [10] is more than 160 µM; in the assay with Salmonella enterica [11], 80 µM; in the assay on Pseudomonas aeruginosa [12] it was 80 µM; in the assay with Pseudomonas aeruginosa [13], 80 µM; in the assay with Escherichia coli [14] it was 40 µM. For the same compound, the IC50 (usually the concentration that inhibits the measured activity by half) in [15] amounted to 3.3 µM.

For `Cc1ccc(F)cc1S(=O)(=O)NC1CCN(Cc2ccc(-c3ccccc3)cc2)C1` (stereo not drawn) [GYRAMIDE C], the MIC against Enterococcus faecalis [4] was more than 160 µM; with Salmonella enterica [5], 10 µM; against Escherichia coli [6] it was 2.5 µM (≈ 1.06 µg/mL); in the assay with Escherichia coli [7], 20 µM; against Streptococcus pneumoniae [9], 10 µM (≈ 4.25 µg/mL); in the assay on Staphylococcus aureus [10] it was 20 µM (≈ 8.49 µg/mL). The MIC worked out at 10 µM in the assay on Salmonella enterica [11]; 20 µM in the assay on Pseudomonas aeruginosa [12]; 20 µM with Pseudomonas aeruginosa [13]; 20 µM in the assay on Escherichia coli [14]; 2.5 µM (≈ 1.06 µg/mL) in the assay on Escherichia coli [16]. Further, the outcome in the assay with Enterococcus faecalis [1], in the assay with Staphylococcus aureus [2] and with Enterococcus faecalis [3] was inactive. For the same compound, the IC50 in assay [15] turned out to be 1.1 µM.

As for `Cc1ccc(F)cc1S(=O)(=O)NC1CCN(Cc2ccc(CC(C)C)cc2)C1` (stereo not drawn) [GYRAMIDE B], the MIC was more than 160 µM against Enterococcus faecalis [4]; 20 µM with Salmonella enterica [5]; 5 µM (≈ 2.02 µg/mL) in the assay with Escherichia coli [6]; 40 µM with Escherichia coli [7]; 20 µM (≈ 8.09 µg/mL) in the assay on Streptococcus pneumoniae [9]; 80 µM (≈ 32.4 µg/mL) in the assay on Staphylococcus aureus [10]. The MIC in the assay with Salmonella enterica [11] came out at 20 µM; with Pseudomonas aeruginosa [12], 40 µM; in the assay on Pseudomonas aeruginosa [13] it was 40 µM; with Escherichia coli [14] it was 40 µM. In addition, the outcome in the assay with Enterococcus faecalis [1], in the assay on Staphylococcus aureus [2] and in the assay with Enterococcus faecalis [3] was inactive. In addition, the IC50 in assay [15] is 0.7 µM.

In the case of `Cc1ccc(F)cc1S(=O)(=O)N[C@H]1CCN(Cc2ccc(OC(C)C)cc2)C1`, the MIC in the assay on Escherichia coli [6] and against Escherichia coli [16] was 140 µM (≈ 56.9 µg/mL) throughout. Also, the IC50 in [15] was 40.8 µM.

Values taken from ChEMBL document CHEMBL1821659, “N-Benzyl-3-sulfonamidopyrrolidines are a New Class of Bacterial DNA Gyrase Inhibitors” (ACS Med Chem Lett, 2011).
